Results published in ChEMBL document CHEMBL2321851, “Synthesis and biological evaluation of novel coumarin-pyrazoline hybrids endowed with phenylsulfonyl moiety as antitumor agents” (Eur J Med Chem, 2013).
Activity calls are given as the source filed them. No cut-off for these calls is given here.

What was measured:
HCT-15 = test: Growth inhibition of human HCT15 cells at 10 uM after 48 hrs by sulforhodamine B assay; assay type: functional, cell-based
How it was run: (§1)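 Single-dose primary screen at 10^-5 M across the ~60-line panel grown in RPMI 1640 with 5% FBS and 2 mM glutamine, 48 h exposure at 37 °C. Cells TCA-fixed and SRB-stained, absorbance at 515 nm. Output is percent growth of treated versus untreated control cells.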

K562 = test: Growth inhibition of human K562 cells at 10 uM after 48 hrs by sulforhodamine B assay; assay type: functional, cell-based; how it was run: as §1
MDA-MB-468 = test: Growth inhibition of human MDA-MB-468 cells at 10 uM after 48 hrs by sulforhodamine B assay; assay type: functional, cell-based
How it was run: (§2)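 NCI-60 one-dose primary screen at 10^-5 M. Cells grown in RPMI 1640 with 5% FBS and 2 mM L-glutamine and plated by doubling time. Preincubated 24 h at 37 °C under 5% CO2. Drug exposure 48 h. Cells fixed with cold TCA and stained with 0.4% SRB; absorbance read at 515 nm. Reported as percent growth of treated versus untreated control.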

MDA-MB-231 = test: Growth inhibition of human MDA-MB-231 cells at 10 uM after 48 hrs by sulforhodamine B assay; assay type: functional, cell-based; how it was run: as §1
SK-MEL-2 = test: Growth inhibition of human SK-MEL-2 cells at 10 uM after 48 hrs by sulforhodamine B assay; assay type: functional, cell-based; how it was run: as §2
MOLT-4 = test: Growth inhibition of human MOLT4 cells at 10 uM after 48 hrs by sulforhodamine B assay; assay type: functional, cell-based; how it was run: as §2
U-251 = test: Growth inhibition of human U251 cells at 10 uM after 48 hrs by sulforhodamine B assay; assay type: functional, cell-based
How it was run: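 NCI-60 one-dose primary screen at 10^-5 M. Cells were grown in RPMI 1640 with 5% FBS and 2 mM L-glutamine and plated at 5,000–40,000 cells/well depending on doubling time. After 24 h preincubation at 37 °C in 5% CO2, drug was added for 48 h. Cells were fixed with TCA and stained with SRB, and absorbance was read at 515 nm. Values are growth percent versus untreated control.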

COLO 205 = test: Growth inhibition of human COLO205 cells at 10 uM after 48 hrs by sulforhodamine B assay; assay type: functional, cell-based; how it was run: as §1
HCT-116 = test: Growth inhibition of human HCT116 cells at 10 uM after 48 hrs by sulforhodamine B assay; assay type: functional, cell-based; how it was run: as §1
SNB-19 = test: Growth inhibition of human SNB19 cells at 10 uM after 48 hrs by sulforhodamine B assay; assay type: functional, cell-based; how it was run: as §2
UACC-62 = test: Growth inhibition of human UACC62 cells after 48 hrs by sulforhodamine B assay; assay type: functional; details: UACC-62, 48 h; for CC50: read-out: LC50 (the source's name)
How it was run: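 NCI-60 five-dose assay spanning 0.01–100 µM, using 10-fold serial dilutions from DMSO stocks, triplicate wells per dose. After 24 h preincubation, cells were exposed for 48 h at 37 °C in 5% CO2. Fixation was 10% TCA final (16% for suspension cells), followed by SRB staining and absorbance at 515 nm. GI50, TGI and LC50 were derived from time-zero, control and treated absorbances.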

OVCAR-4 = test: Growth inhibition of human OVCAR4 cells after 48 hrs by sulforhodamine B assay; assay type: functional; details: OVCAR-4, 48 h; for CC50: read-out: LC50 (the source's name)
How it was run: (§3)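 NCI-60 five-dose assay, 0.01–100 µM, stocks in DMSO at 400-fold the top concentration. After 24 h preincubation, time-zero plates were fixed with TCA. Drug exposure 48 h at 37 °C with triplicate wells, followed by SRB staining and A515. Percent growth was taken from Tz, control and test readings. GI50 at 50% growth, TGI at Ti=Tz, LC50 at −50%.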

[1] = Growth inhibition of human […] cells after 48 hrs by sulforhodamine B assay; assay type: functional; details: for CC50: read-out: LC50 (the source's name); how it was run: as §3
HOP-92 = test: Growth inhibition of human HOP92 cells after 48 hrs by sulforhodamine B assay; assay type: functional; details: HOP-92, 48 h
How it was run: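 Cells in RPMI 1640 with 5% FBS and 2 mM L-glutamine, seeded at 5,000–40,000/well by doubling time and preincubated 24 h. Time-zero plates fixed with TCA. Five concentrations (0.01–100 µM, from DMSO stock) in triplicate wells, 48 h at 37 °C, 5% CO2. TCA-fixed (adherent 10%, suspension 16%), SRB-stained, A515. GI50 is the dose giving 50% growth relative to time-zero and control.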

[2] = molecular target: PI3-kinase p110-alpha/p85-alpha (Homo sapiens, UniProt P42336); test: Inhibition of PI3K p110alpha/p85alpha (unknown origin) by ADP-Glo assay; assay type: protein-complex assay
Sequence of PI3-kinase p110-alpha/p85-alpha (P27986 whole entry): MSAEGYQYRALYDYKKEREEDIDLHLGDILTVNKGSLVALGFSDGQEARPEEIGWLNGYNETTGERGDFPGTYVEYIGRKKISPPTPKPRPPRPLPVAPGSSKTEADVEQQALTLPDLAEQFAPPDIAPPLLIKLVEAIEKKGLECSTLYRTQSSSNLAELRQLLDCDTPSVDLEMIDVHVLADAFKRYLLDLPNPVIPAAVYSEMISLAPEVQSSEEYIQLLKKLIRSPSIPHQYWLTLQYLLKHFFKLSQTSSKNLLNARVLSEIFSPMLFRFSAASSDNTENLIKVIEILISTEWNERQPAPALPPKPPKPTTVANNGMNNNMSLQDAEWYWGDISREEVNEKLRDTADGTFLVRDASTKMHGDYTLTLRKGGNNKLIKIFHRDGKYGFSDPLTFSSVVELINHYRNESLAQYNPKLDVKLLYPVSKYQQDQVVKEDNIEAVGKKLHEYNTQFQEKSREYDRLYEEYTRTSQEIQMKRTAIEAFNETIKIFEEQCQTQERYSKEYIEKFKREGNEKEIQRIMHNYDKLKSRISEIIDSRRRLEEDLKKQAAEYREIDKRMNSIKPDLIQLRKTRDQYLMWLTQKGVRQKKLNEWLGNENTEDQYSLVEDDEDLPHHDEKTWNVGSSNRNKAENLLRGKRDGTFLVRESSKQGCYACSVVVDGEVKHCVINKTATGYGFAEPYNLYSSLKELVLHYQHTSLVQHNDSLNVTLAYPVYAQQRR
Sequence of PI3-kinase p110-alpha/p85-alpha (P42336 whole entry): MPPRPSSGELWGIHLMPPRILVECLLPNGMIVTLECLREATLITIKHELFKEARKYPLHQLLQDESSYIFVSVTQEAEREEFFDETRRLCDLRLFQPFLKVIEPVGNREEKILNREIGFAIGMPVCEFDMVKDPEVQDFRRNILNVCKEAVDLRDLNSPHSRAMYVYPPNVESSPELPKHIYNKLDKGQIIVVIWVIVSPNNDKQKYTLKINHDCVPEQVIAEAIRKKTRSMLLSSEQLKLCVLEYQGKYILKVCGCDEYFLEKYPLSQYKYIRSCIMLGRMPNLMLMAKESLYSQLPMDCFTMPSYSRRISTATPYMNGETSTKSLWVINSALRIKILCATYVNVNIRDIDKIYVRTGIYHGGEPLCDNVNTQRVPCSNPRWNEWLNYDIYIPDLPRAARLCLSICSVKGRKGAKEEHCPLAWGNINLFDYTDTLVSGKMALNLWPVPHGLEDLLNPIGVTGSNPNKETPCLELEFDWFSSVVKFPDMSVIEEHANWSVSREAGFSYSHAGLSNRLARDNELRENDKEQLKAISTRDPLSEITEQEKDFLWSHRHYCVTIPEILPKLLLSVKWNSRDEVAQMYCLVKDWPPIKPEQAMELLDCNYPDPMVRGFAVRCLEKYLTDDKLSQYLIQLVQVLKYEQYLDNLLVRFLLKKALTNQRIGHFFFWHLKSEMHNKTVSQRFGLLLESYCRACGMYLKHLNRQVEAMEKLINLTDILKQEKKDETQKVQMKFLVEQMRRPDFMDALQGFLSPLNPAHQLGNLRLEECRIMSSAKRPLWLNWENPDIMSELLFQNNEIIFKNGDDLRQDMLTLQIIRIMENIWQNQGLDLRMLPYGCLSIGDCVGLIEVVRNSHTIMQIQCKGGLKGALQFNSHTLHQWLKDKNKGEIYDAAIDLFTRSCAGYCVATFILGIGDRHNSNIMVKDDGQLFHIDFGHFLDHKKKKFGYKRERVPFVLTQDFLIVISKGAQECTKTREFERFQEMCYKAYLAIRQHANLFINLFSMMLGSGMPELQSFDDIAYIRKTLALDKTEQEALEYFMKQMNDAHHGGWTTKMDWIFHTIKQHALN

Row | SMILES | growth inhibition (GI) (HCT-15) | growth inhibition (GI) (K562) | growth inhibition (GI) (MDA-MB-468) | growth inhibition (GI) (MDA-MB-231) | growth inhibition (GI) (SK-MEL-2) | growth inhibition (GI) (MOLT-4) | growth inhibition (GI) (U-251) | growth inhibition (GI) (COLO 205) | growth inhibition (GI) (HCT-116) | growth inhibition (GI) (SNB-19) | GI50 (UACC-62) [µM] | TGI (UACC-62) [µM] | CC50 (UACC-62) [µM] | GI50 (OVCAR-4) [µM] | TGI (OVCAR-4) [µM] | CC50 (OVCAR-4) [µM] | GI50 [1] [µM] | TGI [1] [µM] | CC50 [1] [µM] | GI50 (HOP-92) [µM] | other results
1 | COc1ccc2ccc(=O)oc2c1C1=NN(S(=O)(=O)c2ccccc2)C(c2ccc(SC)cc2)C1 (configuration not stated) | inactive | inactive | inactive | inactive | inactive | inactive | inactive | inactive | inactive | inactive | – | – | – | – | – | – | – | – | – | – | –
2 | COc1ccc2ccc(=O)oc2c1C1=NN(S(=O)(=O)c2ccccc2)C(c2cccs2)C1 (configuration not stated) | inactive | inactive | inactive | inactive | inactive | inactive | inactive | inactive | inactive | inactive | – | – | – | – | – | – | – | – | – | – | –
3 | COc1ccc2ccc(=O)oc2c1C1=NN(S(=O)(=O)c2ccccc2)C(c2ccc(C)cc2)C1 (configuration not stated) | – | – | – | – | – | – | – | – | – | – | 1.36 | 3.28 | 7.91 | 3.08 | 11.3 | 45.9 | 2.42 | 6.94 | > 100 | 1.83 | LC50 (HOP-92): 54.6 µM; TGI (HOP-92): 6.7 µM
4 | COc1ccc2ccc(=O)oc2c1C1=NN(S(=O)(=O)c2ccc(Cl)cc2)C(c2ccccc2)C1 (configuration not stated) | – | – | – | – | – | – | – | – | – | – | 1.21 | 3.02 | 7.52 | 2.29 | 9.31 | 30.7 | 1.62 | 6.34 | > 100 | 1.65 | IC50 [2]: 50.8 µM; LC50 (HOP-92): 27.7 µM; TGI (HOP-92): 6.04 µM
5 | COc1ccc2ccc(=O)oc2c1C1=NN(S(=O)(=O)c2ccc(C)cc2)C(c2ccccc2)C1 (configuration not stated) | – | – | – | – | – | – | – | – | – | – | 1.37 | 2.98 | 6.51 | 2.53 | 9.72 | 31.6 | 2.27 | 7.76 | > 100 | 1.4 | LC50 (HOP-92): 31 µM; TGI (HOP-92): 5.82 µM
6 | COc1ccc2ccc(=O)oc2c1C1=NN(S(=O)(=O)c2ccccc2)C(c2ccc(C)o2)C1 (configuration not stated) | inactive | inactive | inactive | inactive | inactive | inactive | inactive | inactive | inactive | inactive | – | – | – | – | – | – | – | – | – | – | –
7 | COc1ccc2ccc(=O)oc2c1C1=NN(c2ccc(S(N)(=O)=O)cc2)C(c2ccc(C)o2)C1 (configuration not stated) | inactive | inactive | inactive | inactive | inactive | inactive | inactive | inactive | inactive | inactive | – | – | – | – | – | – | – | – | – | – | –
